This is an account of results in publication PMC4789169 (Bioorganic & medicinal chemistry, 2016).

Data set [1] concerns the target T1, recombinant Top1 (Homo sapiens, UniProt P11387).
T1 sequence (P11387 1-765): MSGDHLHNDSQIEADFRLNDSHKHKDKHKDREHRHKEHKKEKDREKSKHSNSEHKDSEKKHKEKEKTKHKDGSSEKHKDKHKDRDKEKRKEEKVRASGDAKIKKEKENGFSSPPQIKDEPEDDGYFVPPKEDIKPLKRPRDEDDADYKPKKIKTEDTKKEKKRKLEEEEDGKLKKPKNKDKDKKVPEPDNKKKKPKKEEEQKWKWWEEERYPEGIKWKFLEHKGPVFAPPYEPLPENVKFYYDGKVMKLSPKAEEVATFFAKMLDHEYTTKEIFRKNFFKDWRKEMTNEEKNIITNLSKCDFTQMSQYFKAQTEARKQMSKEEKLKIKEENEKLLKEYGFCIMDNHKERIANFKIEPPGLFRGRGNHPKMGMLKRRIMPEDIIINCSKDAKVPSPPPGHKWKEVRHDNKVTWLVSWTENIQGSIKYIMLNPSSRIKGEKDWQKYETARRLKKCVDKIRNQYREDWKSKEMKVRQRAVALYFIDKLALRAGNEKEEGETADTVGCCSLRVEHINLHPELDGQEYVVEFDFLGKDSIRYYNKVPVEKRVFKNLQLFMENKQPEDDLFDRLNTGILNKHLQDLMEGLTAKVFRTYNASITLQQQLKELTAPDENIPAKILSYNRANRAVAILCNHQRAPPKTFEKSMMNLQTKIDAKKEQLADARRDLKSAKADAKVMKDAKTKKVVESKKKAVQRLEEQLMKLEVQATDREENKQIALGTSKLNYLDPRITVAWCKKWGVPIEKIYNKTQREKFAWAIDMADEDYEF
In words: Top1-mediated DNA cleavage assay. In kind it is biochemical. The following applies: for Top1 Cleavage: score relative to 1 μM camptothecin (1), tested at 0.1, 1, 10, 100 μM.

The test system of the next data set is Ovarian OVCAR-3. The conditions noted are these: read-out: Cytotoxicity (GI50, μM) Ovarian OVCAR-3; NCI-60; cited from earlier work.
The next data set deals with CNS SF-539. The following applies: read-out: Cytotoxicity (GI50, μM) CNS SF-539; NCI-60; cited from earlier work.
The next data set concerns Colon HCT-116. The following applies: read-out: Cytotoxicity (GI50, μM) Colon HCT-116; NCI-60; cited from earlier work.
The subject of the next data set is Melanoma UACC-62. The following applies: read-out: Cytotoxicity (GI50, μM) Melanoma UACC-62; NCI-60; cited from earlier work.
The subject of a further data set is Lung HOP-62. The conditions noted are these: read-out: Cytotoxicity (GI50, μM) Lung HOP-62; NCI-60; cited from earlier work.
The test system of another data set is Renal SN12C. The conditions noted are these: read-out: Cytotoxicity (GI50, μM) Renal SN12C; NCI-60; cited from earlier work.
Data set [2] concerns the target T1, recombinant Top1. Set-up: key to the marks not given beside the values. The conditions noted are these: score relative to 1 μM camptothecin (1); cited from earlier work.
For another data set, the system named is Prostate DU-145. The conditions noted are these: read-out: Cytotoxicity (GI50, μM) Prostate DU-145; NCI-60; cited from earlier work.
Data set [3] deals with all 60 cell lines (NCI-60 human tumor cell line screen). In words: NCI-60 GI50 mean graph midpoint. The format is cell-based. The following applies: read-out: Cytotoxicity (GI50, μM) MGM. In a few lines:
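Compounds were first screened at a single 10 μM dose across NCI-60 lines. Those with low enough averaged growth percent advanced to a five-concentration assay (10⁻⁸–10⁻⁴ M). […] Values beyond the range were recorded as the minimum or maximum tested concentration. MGM is the average GI50 over all 60 lines.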

The conditions of data set [4]: cited from earlier work.

Read-outs that look alike come from different tables or passages of the source.

In the case of `O=C(O)C(F)(F)F.O=C1c2cc3c(cc2-c2c1c1ccc(Cl)cc1c(=O)n2CCCN1CCOCC1)OCO3` [Compound 28, 3-Chloro-5,6-dihydro-6-(3-morpholinopropyl)-8,9-methylenedioxy-5,11-dioxo-11H-indeno[1,2-c]isoquinoline Trifluoroacetate], the “Top1 Cleavage” value on recombinant Top1 [1] was “+ (+, between 20 and 50% activity)”.
What is called GI50 is the concentration that inhibits growth by half. In the case of `COc1cc2c3c(n(CCCN4CCOCC4)c(=O)c2cc1OC)-c1cc2c(cc1C3=O)OCO2` [Compound 4, indotecan], the GI50 in the data set with Ovarian OVCAR-3 is 74.1 µM; in the data set with CNS SF-539, 0.04 µM; in the data set on Colon HCT-116 it was 1.15 µM; with Melanoma UACC-62 it was 0.03 µM; with Lung HOP-62, 1.78 µM; with Renal SN12C it was 0.813 µM. Moreover, the 50% growth inhibitory concentration (GI50) in the data set on Prostate DU-145 is 0.155 µM. At recombinant Top1 [2], the “Top1 Cleavage” value is recorded as “++++”.
For the molecule `O=C1c2cc3c(cc2-c2c1c1ccc(Cl)cc1c(=O)n2C[C@H](O)CO)OCO3` [Compound 22, (S)-3-Chloro-6-(2,3-dihydroxypropyl)-8,9-methylenedioxy-5H-indeno[1,2-c]isoquinoline-5,11(6H)-dione], at recombinant Top1 [1], the “Top1 Cleavage” value is “++ (++, between 50 and 75% activity)”.
The same measure, in the same setting: the result for `O=C1c2cc3c(cc2-c2c1c1cc(Cl)c(Cl)cc1c(=O)n2C[C@H](O)CO)OCO3` [Compound 45, (S)-2,3-Dichloro-6-(2,3-dihydroxypropyl)-8,9-methylenedioxy-5,11-dioxo-11H-indeno[1,2-c]isoquinoline] reads “++ (++, between 50 and 75% activity)”; that for `O=C1c2cc3c(cc2-c2c1c1ccc(F)cc1c(=O)n2C[C@H](O)CO)OCO3` [Compound 21, (S)-3-Fluoro-6-(2,3-dihydroxypropyl)-8,9-methylenedioxy-5H-indeno[1,2-c]isoquinoline-5,11(6H)-dione], “++++”.
Consider `O=C1c2cc3c(cc2-c2c1c1ccc(F)cc1c(=O)n2CCCn1ccnc1)OCO3` [Compound 25, 3-Fluoro-6-(3-(1H-imidazol-1-yl)propyl)-8,9-methylenedioxy-5,11-dioxo-11H-indeno[1,2-c]isoquinoline], for which the Top1 suppression activity result at recombinant Top1 [1] (high drug concentration (100 μM), band density at several cleavage sites decreases) was “suppress Top1-mediated DNA cleavage”. Further, the “Top1 Cleavage” value at recombinant Top1 [1] was “+++ (+++, between 75 and 95% activity)”. Moreover, the GI50 in data set [3] was no more than 0.011 µM.
For the molecule `O=C1c2cc3c(cc2-c2c1c1cc(F)c(F)cc1c(=O)n2CCCn1ccnc1)OCO3` [Compound 38, 2,3-Difluoro-6-(3-(1H-imidazol-1-yl)propyl)-8,9-methylenedioxy-5,11-dioxo-11H-indeno[1,2-c]isoquinoline], the “Top1 Cleavage” value at recombinant Top1 [1] was “+ (+, between 20 and 50% activity)”. Moreover, in data set [3], the 50% growth inhibitory concentration (GI50) came out at 0.03 µM.
Take `O=C1c2cc3c(cc2-c2c1c1ccc(F)cc1c(=O)n2C[C@H](O)[C@@H](O)[C@H](O)CO)OCO3` [Compound 23, (2′S,3′R,4′R)-3-Fluoro-5,6-dihydro-6-(2′,3′,4′,5′-tetrahydroxypentyl)-8,9-methylenedioxy-5,11-dioxo-11H-indeno[1,2-c]isoquinoline]: at recombinant Top1 [1], the “Top1 Cleavage” value is “++ (++, between 50 and 75% activity)”.
Consider `O=C1c2cc3c(cc2-c2c1c1cc(Cl)c(Cl)cc1c(=O)n2CCCn1ccnc1)OCO3` [Compound 46, 2,3-Dichloro-6-(3-(1H-imidazol-1-yl)propyl)-8,9-methylenedioxy-5,11-dioxo-11H-indeno[1,2-c]isoquinoline], for which the “Top1 Cleavage” value on recombinant Top1 [1] is “+ (+, between 20 and 50% activity)”.
On the same count and under the same terms, the result for `O=C(O)C(F)(F)F.O=C1c2cc3c(cc2-c2c1c1ccc(F)cc1c(=O)n2CCCN1CCOCC1)OCO3` [Compound 27, 3-Fluoro-5,6-dihydro-6-(3-morpholinopropyl)-8,9-methylenedioxy-5,11-dioxo-11H-indeno[1,2-c]isoquinoline Trifluoroacetate] reads “+ (+, between 20 and 50% activity)”; that for `O=C1c2cc3c(cc2-c2c1c1cc(F)c(F)cc1c(=O)n2C[C@H](O)CO)OCO3` [Compound 37, (S)-2,3-Difluoro-6-(2,3-dihydroxypropyl)-8,9-methylenedioxy-5,11-dioxo-11H-indeno[1,2-c]isoquinoline], “++ (++, between 50 and 75% activity)”.
With `COc1cc2c3c(n(CCCn4ccnc4)c(=O)c2cc1OC)-c1cc2c(cc1C3=O)OCO2` [Compound 5, indimitecan], the 50% growth inhibitory concentration (GI50) with Ovarian OVCAR-3 is 0.085 µM; with CNS SF-539, 0.037 µM; with Colon HCT-116 it was less than 0.01 µM; with Melanoma UACC-62, less than 0.01 µM; in the data set with Lung HOP-62, less than 0.01 µM; in the data set on Renal SN12C it was less than 0.01 µM. Besides, the GI50 with Prostate DU-145 is less than 0.01 µM. Moreover, the “Metabolism in the presence of human liver microsomes” value in [4] was “oxidative demethylation of the 2-methoxy group”. Besides, on recombinant Top1 [2], the “Top1 Cleavage” value is given as “++++”.
Regarding `O=C1c2cc3c(cc2-c2c1c1ccc(Cl)cc1c(=O)n2C[C@H](O)[C@H](O)[C@H](O)CO)OCO3` [Compound 24, (2′S,3′S,4′R)-3-Chloro-5,6-dihydro-6-(2′,3′,4′,5′-tetrahydroxypentyl)-8,9-methylenedioxy-5,11-dioxo-11H-indeno[1,2-c]isoquinoline], the “Top1 Cleavage” value at recombinant Top1 [1] is “+ (+, between 20 and 50% activity)”.
On the same count and under the same terms, the result for `O=C1c2cc3c(cc2-c2c1c1ccc(Cl)cc1c(=O)n2CCCn1ccnc1)OCO3` [Compound 26, 3-Chloro-6-(3-(1H-imidazol-1-yl)propyl)-8,9-methylenedioxy-5,11-dioxo-11H-indeno[1,2-c]isoquinoline] reads “++ (++, between 50 and 75% activity)”.
In the case of `COc1cc2c3c(n(CCCNCCO)c(=O)c2cc1OC)-c1cc2c(cc1C3=O)OCO2` [Compound 6, MJ-III-65], the 50% growth inhibitory concentration (GI50) with Melanoma UACC-62 is 0.03 µM; in the data set with Prostate DU-145, 0.02 µM. Besides, on recombinant Top1 [2], the “Top1 Cleavage” value is on record as “++++”.
